OX1R antag-1: OX1R (HCRTR1) antagonists, primary screen, fluorescence, CHO/OX1R cells, Fluo-8 calcium, orexin A | Orexin/Hypocretin receptor type 1 (Homo sapiens), O43613 | Fluo-8 calcium fluorescence | inhibition, % at 5 µM | 330,000 compounds, 0.43% hits;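 active means inhibition above its plate's threshold, mean inhibition of all tested compounds on the plate plus 3 SD, cut at about 37% in these data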
GPR7 antagonist: GPR7 receptor antagonists, primary screen, cell-based, fluorescence, single concentration. Neuropeptides B/W receptor type 1 (Homo sapiens), P48145. GPR7-expressing cells, fluorescence antagonist assay. inhibition, % at 4.4 µM. 290,000 compounds, 1.1% hits; in the data active means inhibition above about 16%, passing the limit was not always enough;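 further: cells stimulated with the agonist NPW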
OX1R antag-2: antagonists of human orexin 1 receptor (OX1R); Orexin/Hypocretin receptor type 1 (Homo sapiens), O43613; OX1R-expressing cells, FRET antagonist read-out; inhibition, % at 6.6 µM; 330,000 compounds, 1.8% hits; AID 485270, 2010; in the data active means inhibition mostly above about 38%, no sharp cut-off; inactive means mostly below about 40%
TAAR1 antag: human TAAR1 antagonists, primary screen, Fluo-8 calcium fluorescence, CHO RD-HGA16 cells | antagonist | inhibition, % at 3 µM | AID 624466, 2012 | 360,000 compounds, 1.5% hits | Trace amine-associated receptor 1 (Homo sapiens), Q96RJ0;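 active means inhibition above a per-plate cutoff, the mean inhibition of test compounds on that plate plus 3 SD, cut at about 49% in these data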
Target sequence (Q96RJ0 whole entry, looked up): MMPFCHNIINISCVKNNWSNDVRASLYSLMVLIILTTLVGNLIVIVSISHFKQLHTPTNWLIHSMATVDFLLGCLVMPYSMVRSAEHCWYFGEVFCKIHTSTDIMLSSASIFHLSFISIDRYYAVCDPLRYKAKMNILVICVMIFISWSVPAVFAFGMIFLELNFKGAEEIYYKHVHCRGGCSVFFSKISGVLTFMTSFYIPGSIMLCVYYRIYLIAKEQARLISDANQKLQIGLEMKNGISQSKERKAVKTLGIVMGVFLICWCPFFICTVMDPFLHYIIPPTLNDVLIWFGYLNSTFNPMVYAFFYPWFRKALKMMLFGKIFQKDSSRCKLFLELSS
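Test system: hTAAR1-expressing CHO RD-HGA16 cells, Gα16-coupled; Probe or stimulus: EC80 β-phenethylamine stimulus; Compound dosing: single nominal final test compound concentration of 3 µM; Timing: 140 s kinetic read after compound, 140 s after agonist; Signal: Fluo-8 calcium-sensitive fluorescence; Measure: % inhibition of agonist calcium response; Controls: DMSO and EC80 PEA controls.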
CHO parental Ca: ATP-evoked calcium signal inhibitors, parental CHO, primary screen, counter-screen for OX1R antagonist project, cell-based, fluorescence, Fluo-8 calcium dye; parental CHO-K1, ATP-induced calcium, Fluo-8 fluorescence; 330,000 compounds, 0.63% hits; inhibition, % at 5.6 µM; AID 463079, 2010;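 active means inhibition above that plate's mean sample inhibition plus 3 SD, cut at about 26% in these data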
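Test system: parental CHO cells; detection: calcium-sensitive Fluo-8 fluorescence; evaluation: percent inhibition of calcium signal; also added: ATP as calcium-mobilizing challenge; repeats: one well per compound; control set: ATP-challenged DMSO wells low, unchallenged DMSO wells high; compound: single nominal dose of 5.6 µM per compound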
TAAR1 agonist: human TAAR1 agonists, primary screen, Fluo-8 calcium fluorescence, CHO RD-HGA16 cells | Trace amine-associated receptor 1 (Homo sapiens), Q96RJ0 | activation, % at 3 µM | 360,000 compounds, 0.99% hits | vehicle wells 0%, saturating PEA agonist 100%;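 active means activation above the mean activation of all test compounds in the run plus 3 SD, cut at about 38% in these data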
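Test system: RD-HGA16 (CHO) cells co-expressing Gα16 and hTAAR1 / Benchmarks: DMSO vehicle as 0%, PEA at EC100 as 100% / Repeats: no replicates (n 1) / Measure: % activation from peak over basal fluorescence ratio, DMSO-to-PEA scaled / Timing: 17-24 h plating, Fluo-8 75 min 37 °C, 30 min RT / Technique: kinetic Fluo-8 calcium fluorescence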
Hits are given with their value; . = inactive; / = no result given. The list is not random: actives were taken first. Their share in the collection is about 4.5%.

SMILES | OX1R antag-1 | GPR7 antagonist | OX1R antag-2 | TAAR1 antag | CHO parental Ca | TAAR1 agonist
c1ccc(-c2ccccc2OCCOCCN2CCc3ccccc3C2)cc1 | . | 15.8 | . | . | . | .
CSCCC(NC(=O)c1ccc([N+](=O)[O-])cc1Cl)C(=O)OCC(=O)C12CC3CC(CC(C3)C1)C2 (centres undefined) | . | . | . | . | . | .
O=C(c1ccc(C(F)(F)F)cc1)N1CCC(=O)N(C(COCc2ccc(Cl)cc2)Cc2ccccc2)CC1 (centres undefined) | . | . | . | . | . | .
Cc1cc2c(nc1C)CCCN2S(=O)(=O)c1ccccc1 | / | / | / | . | / | .
Nc1nc(N)c(Br)c(Nc2ccc(Cl)c(Cl)c2)n1 | / | / | / | . | / | 46.2
Cc1cccc(CSC(Nc2ccc(F)cc2)=C(C#N)C#N)c1 | . | . | . | . | 25.2 | .
COc1ccc(C2(O)CCN(CC(=O)Nc3nc(-c4ccccc4)cs3)CC2)cc1 | . | . | . | 51 | . | .
O=C(CNc1ccc(C(F)(F)F)cc1)Nc1cccc(S(=O)(=O)N2CCCCC2)c1 | / | / | / | . | / | .
Cn1c2ccccc2c(=O)c2cc(C#Cc3ccc(N)cc3)ccc21 | . | . | 58 | 49 | . | .
CCN(CC)S(=O)(=O)c1ccc(O)c(NC(=O)c2cc(-c3cc(OC)c(OC)c(OC)c3)nc3ccccc23)c1 | . | . | 68 | / | . | /
CC(=O)Nc1ccc(S(=O)(=O)NCC(=O)OCC(=O)N2CCCCCC2)cc1 | . | / | . | . | . | .
CCCc1nnc(NC(=O)C2CCN(C(=O)C3CC(=O)N(c4ccc(C)cc4)C3)CC2)s1 (centres undefined) | . | . | . | . | . | .
CC1(Cc2ccc(C(F)(F)F)o2)C(=O)Nc2cc(-c3ccc(F)cc3F)ccc21 (centres undefined) | / | / | / | . | / | .
Cc1ccc(S(=O)(=O)N2CCC(C(=O)OC(C)C(=O)N(C)c3ccccc3)CC2)cc1C (centres undefined) | . | / | . | . | . | .
COc1ccc([C@H]2CC(=O)C=C(c3ccc(F)cc3OCc3ccccc3)C2)cc1 | . | / | . | 52 | . | .
COCCNC(=O)c1c(CS(=O)(=O)c2ccccc2)noc1C(=O)NCc1ccccc1 | . | / | . | . | . | .
CC1=C(C(=O)OCC(C)C)[C@]23C(=O)c4ccccc4[C@@]2(O1)OC(N)=C3C#N | . | 17 | . | . | . | .
O=C(CSCC(=O)N1CCN(c2ccccc2)CC1)Nc1nc(-c2ccc(Cl)s2)cs1 | . | . | . | . | . | .
Cc1nc2scc(-c3ccc(C(C)(C)C)cc3)c2c(=O)n1N | . | . | . | 51 | . | .
O=C1CC(=O)N(C2CCCCC2)C(=O)N1c1ccccc1S(=O)(=O)Oc1ccccc1 | / | / | / | . | / | .
Cc1ccccc1OCCC(=O)OCC(=O)c1c(N)n(CC(C)C)c(=O)n(C)c1=O | . | . | . | . | 46 | .
CC1(C(=O)Nc2ccc3c(c2)OCCO3)CN(S(C)(=O)=O)CC(=O)N1CCc1c[nH]c2ccccc12 (centres undefined) | / | / | / | . | / | .
COC(=O)C(C(=O)OC)c1ccccc1NC(=O)OCc1ccccc1 | / | / | / | . | / | .
CCOC(=O)[C@]12CCC=C1N(Cc1cccc3ccccc13)C(=O)[C@H](CC(=O)NCCC(C)C)C2 | / | / | / | . | / | .
COC(=O)[C@H](Cc1ccccc1)NC(=O)NC(C)CCc1ccccc1 (some centres undefined) | . | . | . | . | . | 45
CCOc1ccc(C(=O)Nc2ccc(N3CCN(C)CC3)cc2)cc1 | . | . | . | . | . | .
O=C(CN1C(=O)C2CC=CCC2C1=O)Nc1nc2ccccc2s1 (centres undefined) | . | . | . | . | . | .
CCN=C1SC(C(=O)Nc2ccc(OC)cc2)CC(=O)N1CC (centres undefined) | . | . | . | 55 | . | .

Screens from PubChem.
